# High-throughput results as filed in PubChem BioAssay.
# Most compounds without a hit are left out; they make up all but 3.1% or so of the library.
# KCNQ1 act – human KCNQ1 channel potentiation or activation | P51787 | CHO-K1 KCNQ1, thallium flux FluxOR fluorescence; stronger effect = higher value | B-score at 10 µM | hit rate 0.35% among 310,000 | AID 2648;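 active means fluorescence ratio B-score, a plate-corrected score, at least three library SD, with initial intensity B-score within 5 SD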
#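 assay system = KCNQ1-transfected CHO-K1 cells | medium = assay buffer with matched DMSO | probe or stimulus = depolarizing K+/Tl+ stimulus, K2SO4 and Tl2SO4 each 12.5 mM in 5x stock | dosing = single dose | incubation = dye 90 min, compound 20 min, room temperature | detection = kinetic FluxOR fluorescence, 10 s baseline plus 110 s post-stimulus | evaluation = ratio B score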
# KCNQ1 inh – human KCNQ1 channel inhibition. P51787. CHO-K1 KCNQ1, FluxOR thallium flux fluorescence; stronger effect = higher value. B-score at 10 µM. hit rate 1.3% among 310,000. AID 2642;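 active means compounds whose thallium flux B-score, printed positive for inhibition, exceeds three library SD while starting fluorescence stays within three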;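 further: channel opened by potassium depolarization with thallium stimulus after 20 min compound exposure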
# KCNK3 inh – human KCNK3 channel inhibition, primary screen; hit rate 0.84% among 340,000; CHO-KCNK3 thallium flux, FluxOR fluorescence; stronger effect = lower value; O14649; AID 602410; B-score at 10 µM;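 active means B-score under library mean minus 4 SD, starting fluorescence ratio at most library mean plus 5 SD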;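 further: more negative B-score means stronger inhibition of thallium flux through KCNK3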
# hERG rescue – hERG (human) protection from proarrhythmic block. hit rate 0.51% among 310,000. AID 1511. CHO-hERG, FluxOR thallium flux, dofetilide IC70 present. activation (rescue from dofetilide block), less the hit threshold, % at 10 µM. Q12809;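 active means activation above the mean of controls blocked by dofetilide plus 5 SD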;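 further: thallium influx through hERG after potassium depolarization seen as dye fluorescence rise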
# KCNK9 block – human KCNK9 channel inhibition | hit rate 1.2% among 310,000 | B-score at 10 µM | HEK293 KCNK9, FluxOR thallium flux fluorescence; stronger effect = lower value | Q9NPC2;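 active means ratio B-score over 3 SD below the library mean, with starting fluorescence within 5 SD of its mean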;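 further: negative B-score means less thallium flux so channel inhibition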
# Target sequence (Q9NPC2 whole entry, looked up): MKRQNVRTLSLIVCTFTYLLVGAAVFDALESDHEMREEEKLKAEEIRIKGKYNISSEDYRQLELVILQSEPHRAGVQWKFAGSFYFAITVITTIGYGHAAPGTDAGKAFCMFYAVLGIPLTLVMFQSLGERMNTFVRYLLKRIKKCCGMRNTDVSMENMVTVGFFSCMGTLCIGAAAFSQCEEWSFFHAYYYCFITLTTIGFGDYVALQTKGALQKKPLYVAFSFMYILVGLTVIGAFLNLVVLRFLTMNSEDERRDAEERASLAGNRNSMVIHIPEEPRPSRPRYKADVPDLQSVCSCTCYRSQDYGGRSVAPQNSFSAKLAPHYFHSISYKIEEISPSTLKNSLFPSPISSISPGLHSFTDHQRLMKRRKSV
# KCNK9 inh conf – confirmation of human KCNK9 potassium channel inhibitors | shares compounds with KCNK9 block | HEK293 KCNK9 cells, FluxOR thallium flux fluorescence | inhibition, % at 10 µM | hit rate 43% among 4,900;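 active means thallium signal inhibited by more than 5 SD of the compound-free buffer control wells, on both duplicate plates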;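 further: 0% = assay buffer control wells without compound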
# Kir21 sel – tests whether KCNK9 modulators also affect mouse Kir2.1 | shares compounds with KCNK9 block | Kir2.1 cells, FluxOR thallium flux fluorescence | inhibition, % at 10 µM | hit rate 4% among 4,900;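 active means thallium signal drop more than 5 SD beyond the mean of the no-compound control wells, seen in both duplicate plates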;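 further: signal is fluorescence rise after thallium addition divided by baseline fluorescence; plate controls were assay buffer only for no effect and full block by chlorpromazine control for full effect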
# KCNK9 uninduced – second counter-screen for KCNK9 modulators: effect in non-induced cells. shares compounds with KCNK9 block. non-induced KCNK9-HEK293, FluxOR thallium flux. inhibition, % at 10 µM. hit rate 40% among 4,900. AID 492997;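 active means thallium signal drop beyond 5 SD of the untreated control mean, on both duplicate plates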;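 further: plate controls were buffer only IC0 wells for no effect and SID17386958 at its maximal inhibitory level for full effect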
# * = called active by the depositor; i = inactive; . = no result given.
SMILES,KCNQ1 act,KCNQ1 inh,KCNK3 inh,hERG rescue,KCNK9 block,KCNK9 inh conf,Kir21 sel,KCNK9 uninduced
COc1ccccc1CNC(=O)c1cc(-c2ccccc2)nn1CC1CC(c2cccc([N+](=O)[O-])c2)=NO1 (stereo not given),i,i,i,-8,-8.7*,44%*,i,30%*
CCN1CCc2c(sc(NC(=O)c3ccc(S(=O)(=O)N(CC)c4ccccc4)cc3)c2C(N)=O)C1,i,i,i,-13,i,.,.,.
COc1cccc(C(=O)N(Cc2nc(-c3cccc(C)c3)no2)C(C)C)c1OC,i,i,i,-12,i,i,i,i
CCOc1ccc(-c2cc3nc(C4CCN(C(=O)OC(C)(C)C)CC4)c(C(=O)O)cn3n2)cc1,i,i,i,-19,i,i,i,34%*
CC1CCN(C(=O)CSc2nc3cccnc3n2C)CC1,i,i,i,-10,i,.,.,.
CCCCN(C(=O)COC(=O)c1ccccc1)c1c(N)n(CCC)c(=O)[nH]c1=O,.,.,i,.,.,.,.,.
O=C(CN1C(=O)S/C(=C\c2ccc(Cl)cc2)C1=O)NCCCn1ccnc1,i,i,i,-11,i,.,.,.
CCOc1ccccc1NC(=O)COC(=O)C1CC(=O)N(c2c(C)cccc2C)C1 (stereo not given),i,i,i,-7,i,.,.,.
CC(C)CS(=O)(=O)C1=NN2C(=N)/C(=C\c3ccc(OC(=O)c4ccco4)cc3)C(=O)N=C2S1,i,i,i,-30,i,i,i,i
Cc1cccc(N2CCN(Cc3nc(-c4ccccc4Cl)oc3C)CC2)n1,i,i,i,-13,i,i,i,i
Oc1c(Br)cc(Br)cc1CNc1ccc(F)cc1,i,i,i,-5,i,.,.,.
COc1ccc(NC(=O)CSc2nnc(C3CCCCC3)n2-c2ccccc2)cc1,i,i,i,-12,i,i,i,i
Cc1cccc(N2CCN(C(=O)Cc3ccc(Br)cc3)CC2)c1C,i,i,i,-17,i,i,i,26%*
O=C(NCc1cccnc1)c1ccc(S(=O)(=O)N2CCCCCC2)cc1,i,i,i,-18,i,.,.,.
C=Cc1ccc(Cn2nc(-c3ccc(C)cc3)ccc2=O)cc1,i,i,i,-5,i,i,i,i
c1ccc2c(c1)ccc1[nH]c3c(c12)CCCC3,.,.,i,.,.,.,.,.
Cc1cc(NC(=O)COC(=O)C2CC(=O)N(c3ccc(Cl)cc3)C2)no1 (stereo not given),i,i,i,-8,i,.,.,.
COc1ccc(CNC(=O)CN(C(=O)c2csnn2)c2ccc(C(C)=O)cc2)cc1,i,i,i,-3,i,.,.,.
COc1cccc(-c2cc(C(F)(F)F)n3nc(C(=O)N4CCCCC4c4cccnc4)cc3n2)c1 (stereo not given),i,i,i,-11,-8.1*,42%*,i,i
O=C(c1ccco1)N1CCCC(N2CCN(c3cccc(C(F)(F)F)c3)CC2)C1 (stereo not given),i,i,i,-18,i,i,i,i
CCCCC(=O)Nc1cccc(-c2nc3ncccc3o2)c1,i,i,i,-23,-11*,34%*,i,i
COc1ccc(-c2noc(C3CCCN(C(=O)c4cccc(C)c4)C3)n2)cc1 (stereo not given),i,i,i,-4,i,i,i,i
CCOc1ccccc1N1CCN(Cc2ccco2)CC1,i,i,i,-4,i,.,.,.
CCOC(=O)C(=O)Nc1nc(-c2ccccc2)c(-c2ccccc2)o1,i,i,i,-5,i,.,.,.
COc1ccc2nc(NN=C(C)c3ccccn3)cc(C)c2c1,.,.,i,.,.,.,.,.
SMILES,KCNQ1 act,KCNQ1 inh,KCNK3 inh,hERG rescue,KCNK9 block,KCNK9 inh conf,Kir21 sel,KCNK9 uninduced
CCOc1ccccc1C(=O)NCC(=O)Nc1ncccc1C,i,i,i,-18,i,.,.,.
COc1nc(N)nc2nc[nH]c12,i,i,i,-6,i,.,.,.
COc1ccccc1Cc1noc(COc2cccc(C)c2C)n1,i,i,i,-14,i,i,i,i
CCOC(=O)c1c(NC(=O)CCc2ccc(CC)o2)sc(C)c1C,i,i,i,-19,i,i,i,24%*
COc1ccc(Cl)cc1NC(=O)CNCc1cccs1,i,i,i,-8,i,.,.,.
O=C(Nc1ccc(Br)cc1)C1CCN(C(=O)c2ccc(F)cc2)CC1,i,i,i,-5,i,i,i,i
CCOc1ncccc1C(=O)OCC(=O)Nc1cc(S(=O)(=O)N2CCOCC2)ccc1C,i,i,i,-7,i,.,.,.
COc1cc(SC)ccc1C(=O)Nc1ccc2c(c1)OCCO2,i,i,i,-5,i,.,.,.
O=C(NCc1ccccc1)C1=C[C@H](C2CCCCC2)C[C@H](OCc2ccc(CO)cc2)O1,i,i,i,-7,i,i,i,i
CCN(CC(=O)NCc1ccc(Cl)cc1)C(=O)c1ccc(C#N)cc1,i,i,i,-11,i,.,.,.
O=C(Nc1cnccn1)Nc1ccccc1F,i,i,i,-6,i,.,.,.
O=C(NCc1cccnc1)c1ccc(CS(=O)(=O)c2ccc(Cl)cc2)o1,i,i,i,-1,i,.,.,.
Cc1cc(Cl)ccc1OCCCC(=O)N1CCCc2ccccc21,i,i,i,-10,i,i,67%*,i
Cc1nn(C(=O)CCCC(=O)NCc2ccccc2)c2ccccc12,i,i,i,-8,i,.,.,.
CN1C(=O)[C@H](Cc2ccc([N+](=O)[O-])cc2)NC1=S,i,i,i,-5,i,.,.,.
Cc1nc2nc(CCNS(=O)(=O)c3ccc(Cl)cc3)cn2nc1C,i,i,i,-7,i,.,.,.
Cc1ccc2[nH]c(=O)c(C(c3nnnn3C3CCCC3)N(Cc3cccnc3)Cc3ccco3)cc2c1 (stereo not given),i,i,i,-10,i,.,.,.
CCSc1nnc(NC(=O)c2c(-c3ccccc3Cl)noc2C)s1,i,i,i,-8,i,.,.,.
